Data on two compounds can be found in ChEMBL document CHEMBL4130499, “Serendipitous discovery of potent human head and neck squamous cell carcinoma anti-cancer molecules: A fortunate failure of a rational molecular design” (Eur J Med Chem, 2017).

Each structure is given as a SMILES string. Active and inactive are the calls of the source. The rule behind the calls is not given here.

The test system of series [1] is WSU-HN13. Nature of the series: Cytotoxicity in human HN13 cells assessed as reduction in cell viability incubated for 24 hrs by MTT assay. The note with it: WSU-HN13, 24 h. It counts as functional, cell-based. In a few lines:
(§1)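 HNSCC lines (HN6, HN12, HN13) grown in DMEM with 10% fetal calf serum at 37 °C, 5% CO2, to 70–80% confluence. Seeded, after 24 h exposed to rising compound concentrations for a further 24 h. MTT (5 mg/mL in PBS) added, formazan dissolved in DMSO, absorbance read at 590 nm. IC50 in nM, mean of three independent triplicate experiments ± standard error.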
(In general: Formazan colour is commonly taken as a measure of viable cells.)

Series [2] is described as follows: Cytotoxicity in human HN6 cells assessed as reduction in cell viability incubated for 24 hrs by MTT assay. The following applies: HN-6, 24 h. In kind it is functional, cell-based. In outline: as §1
In series [3] the target is T1, Histone deacetylase (Homo sapiens) (UniProt Q13547+O15379+Q9UBN7+Q92769+Q9UQL6+Q8WUI4+Q9BY41+Q96DB2+P56524+Q9UKV0+Q969S8). As to the kind of experiment: Ratio of inhibition of HDAC in human HN13 cells assessed as increase in histone H3 acetylation to IC50 for inhibition of HDAC in human HeLa nuclear extracts.
The target of the next series is Histone deacetylase. As to the kind of experiment: Inhibition of HDAC in human HeLa nuclear extracts incubated for 60 mins using fluorometric substrate by fluorometric assay. In kind it is protein assay. In a few lines:
(§2)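 HeLa nuclear extract incubated with compound, assay buffer and acetyl-lysine fluorogenic HDAC substrate for 60 min at 37 °C. Lysine developer then added for a further 30 min at 37 °C. Fluorescence read at ex 370/em 450 nm. Water served as positive control and 20 µM TSA as inhibitor control.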

Series [4] relates to WSU-HN13. Nature of the series: Induction of PTEN protein expression in human HN13 cells assessed as reduction in PI3K/Akt/mTOR signalling by measuring reduction in pS6 protein expression incubated for 24 hrs by Western blot. It counts as functional, cell-based. In outline: (§3)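 HN13 cells treated 24 h with 1.0 or 10.0 nM compound versus vehicle controls. Lysed in Tris pH 7.5/SDS/β-mercaptoethanol with protease inhibitors at 4 °C, protein quantified by BCA. 30 μg loaded for SDS-PAGE, transferred to PVDF, blocked 1 h in 5% milk, probed for PTEN (and pS6) with GAPDH loading control. HRP chemiluminescent detection.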
On the technique in general: A western blot detects proteins with antibodies after separation by electrophoresis.

Series [5] has as its target T1, Histone deacetylase (Homo sapiens). As to the kind of experiment: Inhibition of HDAC in human HN13 cells assessed as reduction in histone H3 acetylation incubated for 24 hrs by immunofluorescence assay. It counts as cell-based. In a few lines:
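HN13 on glass coverslips, overnight at 37 °C, then treated 24 h at 1 and 10 nM, TSA as positive control. Fixed in 4% paraformaldehyde, permeabilized with 0.5% Triton X-100, blocked in 3% BSA/PBS. Anti-AcH3 (lys9) primary 2 h, TRITC anti-rabbit 1 h, nuclear counterstain.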

Series [6] can be described thus: Selectivity index, ratio of IC50 for cytotoxicity in human […] cells. In kind it is toxicity, cell-based. The following applies: HN13 cells and 184B5 cells, read-out: Ratio IC50.
The subject of series [7] is WSU-HN13. Nature of the series: Induction of PTEN protein expression in human HN13 cells incubated for 24 hrs by Western blot. In kind it is functional, cell-based. In a few lines: as §3
The next series has as its system 184B5. As to the kind of experiment: Cytotoxicity in human 184B5 cells assessed as reduction in cell viability incubated for 24 hrs by MTT assay. It counts as cell-based. The following applies: 184B5, 24 h. In outline:
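184B5 immortalized non-cancer breast epithelial cells; cytotoxicity over 24 h drug exposure, evaluated alongside the HNSCC lines; IC50 in nM taken as mean of three independent triplicate experiments ± standard error.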

A short description of series [8]: Cytotoxicity in human HN12 cells assessed as reduction in cell viability incubated for 24 hrs by MTT assay. It counts as functional, cell-based. The note with it: HN12, 24 h. In outline:
as §1

The target in series [9] is T1, Histone deacetylase (Homo sapiens). As to the kind of experiment: Inhibition of HDAC in human HN13 cells assessed as increase in histone H3 acetylation at 1 nM incubated for 24 hrs by Western blot.
The target is the same in series [10]. Nature of the series: Inhibition of HDAC in human HeLa nuclear extracts at 500 uM incubated for 60 mins using fluorometric substrate by fluorometric assay. It counts as protein assay. In outline:
as §2

One may read the IC50 as the concentration that gives 50% inhibition. In general, inhibition refers to how much of the control response was suppressed. `O=CN/N=C/c1ccc(NS(=O)(=O)c2ccc(-c3ccccc3)cc2)cc1O`: the IC50 with WSU-HN13 [1] was found to be 9.85 nM; in series [2], 4.94 nM; on Histone deacetylase, 292000 nM; in the series with 184B5 it was 1840 nM; in [8] it was 5.03 nM. Besides, the Ratio in series [3] stood at 10. Also, the Activity entry with WSU-HN13 [4] and in the series with WSU-HN13 [7] was “Dose-dependent effect” each time. The inhibition entry in series [5] is “Dose-dependent effect”. Further, the selectivity ratio in series [6] is over 186. In addition, the inhibition result in series [9] is “Active”.

In the case of `NC(=O)c1ccc(NS(=O)(=O)c2ccc(-c3ccccc3)cc2)cc1O`, the IC50 stood at 9.66 nM in the series with WSU-HN13 [1], 4.73 nM in series [2], 1960 nM with 184B5 and 4.99 nM in series [8]. Also, the Ratio in series [3] is 10. For the same compound, the Activity entry in the series on WSU-HN13 [4] and with WSU-HN13 [7] was “Dose-dependent effect” in each case. The figures for the inhibition result in [5] and in [10] were “Dose-dependent effect” and 20%, respectively. The selectivity ratio in series [6] is over 200. In [9], the inhibition result was “Active”.
